These results are taken from ChEMBL document CHEMBL1255544, “Synthesis and evaluation of novel chloropyrrole molecules designed by molecular hybridization of common pharmacophores as potential antimicrobial agents” (2010).

≈ marks a conversion by molar mass, not a printed value. Calls of active or inactive are those of the source.

Experiment [1] has as its system Candida albicans. The experiment can be described thus: Antimicrobial activity against Candida albicans after 48 hrs by broth dilution method. It is filed as functional. A digest of the protocol:
(§1)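 MIC by broth dilution: the lowest concentration (highest dilution) that arrested bacterial or fungal growth. Strains were E. coli ATCC-25922, S. aureus ATCC-25923, P. aeruginosa ATCC-27853 and C. albicans.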
(In general: Broth dilution looks for growth in wells or tubes with falling amounts of substance.)

Experiment [2] concerns Staphylococcus aureus. As to the kind of experiment: Antimicrobial activity against Staphylococcus aureus ATCC 25923 after 24 hrs by disk diffusion method. The format is functional. In short, it runs like this:
(§2)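 Zone of inhibition by disc diffusion against E. coli ATCC-25922, S. aureus ATCC-25923, P. aeruginosa ATCC-27853 and recultured Klebsiella pneumoniae.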
On the technique in general: A growth-free zone around the sample is the usual read-out of agar diffusion tests.

Experiment [3] deals with Pseudomonas aeruginosa. The experiment can be described thus: Antimicrobial activity against Pseudomonas aeruginosa ATCC 27853 after 24 hrs by broth dilution method. The format is functional. The following applies: ATCC 27853, 24 h. In short, it runs like this: as §1
A further experiment has as its system Klebsiella pneumoniae. As to the kind of experiment: Antimicrobial activity against Klebsiella pneumoniae at 100 ug/ml after 24 hrs by broth dilution method. The format is functional, organism-based.
For experiment [4], the system named is Pseudomonas aeruginosa. The experiment can be described thus: Antimicrobial activity against Pseudomonas aeruginosa ATCC 27853 after 24 hrs by disk diffusion method. It is filed as functional. A digest of the protocol: as §2
Experiment [5] deals with Escherichia coli. The experiment can be described thus: Antimicrobial activity against Escherichia coli ATCC […] after 24 hrs by disk diffusion method. The format is functional. In short, it runs like this:
as §2

In experiment [6] the test system is Staphylococcus aureus. As to the kind of experiment: Antimicrobial activity against Staphylococcus aureus ATCC 25923 after 24 hrs by broth dilution method. To be noted: ATCC 25923, 24 h. It is filed as functional. A digest of the protocol: as §1
In experiment [7] the test system is Candida albicans. As to the kind of experiment: Antimicrobial activity against Candida albicans after 48 hrs by agar dilution method. The format is functional. In short, it runs like this:
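Candida albicans tested by agar dilution, with compounds in DMSO.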
On the technique in general: In agar dilution, organisms are placed on agar that contains the substance at set levels.

Experiment [8] relates to Escherichia coli. The experiment can be described thus: Antimicrobial activity against Escherichia coli ATCC […] after 24 hrs by broth dilution method. It is filed as functional. A digest of the protocol: as §1

For orientation: MIC means the smallest concentration in the dilution series that meets the test's criterion for growth inhibition. Lower therefore signals a more susceptible organism. As for `COc1ccc(/C=N/NC(=O)c2cc(Cl)c[nH]2)cc1`, the MIC in the experiment on Candida albicans [1] came out at 25 µg/mL (≈ 90 µM); in the experiment with Pseudomonas aeruginosa [3], 100 µg/mL (≈ 360 µM); with Staphylococcus aureus [6] it was 12.5 µg/mL (≈ 45 µM); in the experiment with Escherichia coli [8] it was 12.5 µg/mL (≈ 45 µM). In addition, the “diameter of the inhibition zone (DIZ)” value stood at 18 mm with Staphylococcus aureus [2], 14 mm in the experiment with Pseudomonas aeruginosa [4], 10 mm with Escherichia coli [5] and 15 mm in the experiment on Candida albicans [7]. Further, the outcome in the experiment on Klebsiella pneumoniae was inactive.

For the compound `O=C(N/N=C/c1ccccc1O)c1cc(Cl)c[nH]1`, the MIC stood at 25 µg/mL (≈ 94.8 µM) in the experiment with Candida albicans [1], 100 µg/mL (≈ 379 µM) against Pseudomonas aeruginosa [3], 6.25 µg/mL (≈ 23.7 µM) in the experiment with Staphylococcus aureus [6] and 6.25 µg/mL (≈ 23.7 µM) against Escherichia coli [8]. Further, the “diameter of the inhibition zone (DIZ)” value in the experiment on Staphylococcus aureus [2] worked out at 17 mm; in the experiment on Pseudomonas aeruginosa [4] it was 14 mm; in the experiment on Escherichia coli [5] it was 20 mm; in the experiment with Candida albicans [7], 18 mm. Also, the outcome in the experiment on Klebsiella pneumoniae was inactive.

For `COc1ccc(OC)c(/C=C/C(=O)c2cc(Cl)c[nH]2)c1`, the MIC in the experiment with Candida albicans [1] was determined as 50 µg/mL (≈ 171 µM); in the experiment with Pseudomonas aeruginosa [3], 100 µg/mL (≈ 343 µM); in the experiment with Staphylococcus aureus [6], 12.5 µg/mL (≈ 42.8 µM); against Escherichia coli [8] it was 12.5 µg/mL (≈ 42.8 µM). For the same compound, the “diameter of the inhibition zone (DIZ)” value in the experiment with Staphylococcus aureus [2] was 19 mm; in the experiment with Pseudomonas aeruginosa [4], 15 mm; with Escherichia coli [5], 18 mm; with Candida albicans [7], 16 mm. Further, the result in the experiment with Klebsiella pneumoniae was inactive.

As to `C[C@@H]1[C@H](O)[C@@H](C)/C=C/C=C/C=C/C=C/C=C/C=C/C=C/[C@H](O[C@@H]2O[C@H](C)[C@@H](O)[C@H](N)[C@@H]2O)C[C@@H]2O[C@](O)(C[C@@H](O)C[C@@H](O)[C@H](O)CC[C@@H](O)C[C@@H](O)CC(=O)O[C@H]1C)C[C@H](O)[C@H]2C(=O)O` [AMPHOTERICIN B], the MIC against Candida albicans [1] was determined as 1.56 µg/mL (≈ 1.69 µM). In the experiment on Candida albicans [7], the “diameter of the inhibition zone (DIZ)” value was 25 mm.

Regarding `COc1ccc(/C=C/C(=O)c2cc(Cl)c[nH]2)cc1`, the MIC in the experiment on Candida albicans [1] came out at 50 µg/mL (≈ 191 µM); against Pseudomonas aeruginosa [3], 25 µg/mL (≈ 95.5 µM); in the experiment with Staphylococcus aureus [6], 12.5 µg/mL (≈ 47.8 µM); in the experiment on Escherichia coli [8] it was 12.5 µg/mL (≈ 47.8 µM). Further, the “diameter of the inhibition zone (DIZ)” value amounted to 18 mm in the experiment with Staphylococcus aureus [2], 15 mm with Pseudomonas aeruginosa [4], 16 mm in the experiment on Escherichia coli [5] and 12 mm in the experiment with Candida albicans [7]. The outcome with Klebsiella pneumoniae was inactive.

Consider `O=C(N/N=C/c1ccco1)c1cc(Cl)c[nH]1`, for which the MIC worked out at 25 µg/mL (≈ 105 µM) against Candida albicans [1], 100 µg/mL (≈ 421 µM) against Pseudomonas aeruginosa [3], 25 µg/mL (≈ 105 µM) in the experiment on Staphylococcus aureus [6] and 25 µg/mL (≈ 105 µM) against Escherichia coli [8]. Also, the “diameter of the inhibition zone (DIZ)” value is recorded as 24 mm with Staphylococcus aureus [2], 15 mm with Pseudomonas aeruginosa [4], 23 mm in the experiment with Escherichia coli [5] and 21 mm in the experiment with Candida albicans [7]. Further, in the experiment with Klebsiella pneumoniae, the outcome was inactive.

Take `COc1ccc(/C=N/NC(=O)c2cc(Cl)c[nH]2)cc1OC`: the MIC with Candida albicans [1] came out at 25 µg/mL (≈ 81.2 µM); against Pseudomonas aeruginosa [3] it was 100 µg/mL (≈ 325 µM); in the experiment on Staphylococcus aureus [6], 12.5 µg/mL (≈ 40.6 µM); against Escherichia coli [8], 12.5 µg/mL (≈ 40.6 µM). Also, the “diameter of the inhibition zone (DIZ)” value with Staphylococcus aureus [2] was determined as 20 mm; with Pseudomonas aeruginosa [4], 16 mm; in the experiment on Escherichia coli [5], 12 mm; with Candida albicans [7], 20 mm. Besides, in the experiment on Klebsiella pneumoniae, the result was inactive.

With `COc1ccc(/C=C/C(=O)c2cc(Cl)c[nH]2)cc1OC`, the MIC in the experiment on Candida albicans [1] amounted to 50 µg/mL (≈ 171 µM); in the experiment on Pseudomonas aeruginosa [3], 100 µg/mL (≈ 343 µM); with Staphylococcus aureus [6] it was 12.5 µg/mL (≈ 42.8 µM); against Escherichia coli [8] it was 12.5 µg/mL (≈ 42.8 µM). Further, the “diameter of the inhibition zone (DIZ)” value with Staphylococcus aureus [2] was found to be 13 mm; in the experiment with Pseudomonas aeruginosa [4], 14 mm; in the experiment on Escherichia coli [5] it was 16 mm; with Candida albicans [7], 12 mm. The outcome in the experiment on Klebsiella pneumoniae was inactive.

Consider `O=C(/C=C/c1ccccc1O)c1cc(Cl)c[nH]1`, for which the MIC against Candida albicans [1] turned out to be 50 µg/mL (≈ 202 µM); against Pseudomonas aeruginosa [3], 25 µg/mL (≈ 101 µM); against Staphylococcus aureus [6], 12.5 µg/mL (≈ 50.5 µM); against Escherichia coli [8], 25 µg/mL (≈ 101 µM). The “diameter of the inhibition zone (DIZ)” value with Staphylococcus aureus [2] was 16 mm; in the experiment with Pseudomonas aeruginosa [4], 18 mm; in the experiment with Escherichia coli [5] it was 10 mm; in the experiment with Candida albicans [7], 15 mm. Further, in the experiment with Klebsiella pneumoniae, the result was inactive.

On to `CN(C)c1ccc(/C=N/NC(=O)c2cc(Cl)c[nH]2)cc1`, for which the MIC against Candida albicans [1] was 25 µg/mL (≈ 86 µM); with Pseudomonas aeruginosa [3] it was 100 µg/mL (≈ 344 µM); with Staphylococcus aureus [6] it was 12.5 µg/mL (≈ 43 µM); in the experiment on Escherichia coli [8], 12.5 µg/mL (≈ 43 µM). The “diameter of the inhibition zone (DIZ)” value in the experiment with Staphylococcus aureus [2] is 10 mm; in the experiment on Pseudomonas aeruginosa [4], 14 mm; in the experiment with Escherichia coli [5], 17 mm; in the experiment on Candida albicans [7], 18 mm. Also, in the experiment on Klebsiella pneumoniae, the outcome was inactive.
